Results from ChEMBL document CHEMBL1671645, “Pharmacokinetics and absorption of posaconazole oral suspension under various gastric conditions in healthy volunteers” (Antimicrob Agents Chemother, 2009).

Key:
[1] = Tmax in fasted healthy human at 400 mg administered as single dose suspension coadministered with proton pump inhibitor; assay type: ADME, organism-based; conditions: in vivo
Outline: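 Single oral suspension dose in fasting healthy volunteers, alone, with 12 oz ginger ale, after esomeprazole 40 mg once each morning days −2 to 1, or both; four-way crossover, 7–10-day washout. EDTA plasma 0–168 h. LC-MS/MS (LLOQ 5.00 ng/ml). t1/2 = ln(2)/K from terminal log-linear regression; Tmax median.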

Homo sapiens [2] = test: Toxicity in healthy human assessed as nausea at 400 mg administered as single dose suspension coadministered with nutritional supplement and 4 mg loperamide as two 2 mg tablets; assay type: organism-based; conditions: in vivo
Outline: (§1)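 Three-way randomized crossover in 13 healthy volunteers with a 7- to 10-day washout. Each period was one 400-mg oral posaconazole suspension dose with a nutritional supplement. Metoclopramide 10 mg was given orally three times daily on the day before and the day of dosing; loperamide was a single 4 mg. Safety was assessed from adverse events, tabulated by body system and severity per treatment.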

Homo sapiens [3] = test: AUC in fasted healthy human at 200 mg QID, po administered as suspension for 7 days; assay type: ADME, organism-based, Plasma; conditions: in vivo, 168 h
Outline: (§2)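 Twelve healthy subjects took oral suspension for 7 days as 400 mg BID or 200 mg QID, either fasting or with a Boost-type nutritional supplement, in a crossover with 14–21 day washouts. Nonfat snacks of 800 cal/day or less were allowed. Plasma was sampled 0–168 h after the day-7 morning dose only and analysed by LC-MS/MS. AUC is AUC_τ, normalized to dose.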

[4] = Apparent volume of distribution in fasted healthy human at 400 mg administered as single dose suspension; assay type: ADME, organism-based; conditions: in vivo, read-out: Vc/F
Homo sapiens [5] = test: Toxicity in healthy human assessed as adverse events at 200 mg QID, po administered as suspension for 7 days coadministered with nutritional supplement; assay type: organism-based; conditions: in vivo, 168 h
Outline: (§3)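 Healthy volunteers monitored for adverse events, vital signs, clinical laboratory values and 12-lead ECG. Adverse events tabulated by body system or organ class and severity and summarized by treatment across the crossover regimens.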

[6] = Tmax in fasted healthy human at 400 mg BID, po administered as suspension for 7 days; assay type: ADME, organism-based; conditions: in vivo
Outline: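 Healthy volunteers given oral suspension (40 mg/ml) for 7 days, fasted or with nutritional supplement (Boost); four-way crossover, 14–21-day washout, nonfat snacks ≤800 cal/day allowed. On day 7 only the morning dose was given; plasma sampled predose to 168 h after it. LC-MS/MS (LLOQ 5.00 ng/ml). t1/2 = ln(2)/K from log-linear terminal slope; Tmax as median.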

[7] = Cmax in fasted healthy human plasma at 400 mg administered as single dose suspension after consumption of high fat meal; assay type: ADME, organism-based; design: dose 400 mg
Outline: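 In a crossover of 12 healthy subjects, each took a single 400 mg oral suspension dose 5 min before, midway through (about 10 min into a 20-min meal), or 20 min after a high-fat meal of about 50 g fat. Plasma was drawn 0–168 h and measured by LC-MS/MS. Parameters are noncompartmental, with AUC to the last measurable time.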

[8] = Cmax in fasted healthy human plasma at 400 mg administered as single dose suspension coadministered with acidic carbonated beverage and proton pump inhibitor; assay type: ADME, organism-based; design: dose 400 mg
Outline: (§4)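 This was a four-way crossover in 12 healthy subjects with 7–10 day washouts. Each took one fasting 400 mg oral suspension dose, with 12 oz ginger ale and/or esomeprazole 40 mg once each morning on days −2 to 1, with dosing on day 1. Plasma was sampled 0–168 h and measured by LC-MS/MS (LLOQ 5.00 ng/ml). Analysis was noncompartmental, with CL/F = dose/AUC_I and V/F = (CL/F)/K.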

Homo sapiens [9] = test: Toxicity in healthy human assessed as fatigue at 400 mg administered as single dose suspension coadministered with nutritional supplement and 10 mg metoclopramide; assay type: organism-based; conditions: in vivo; outline: as §1
[10] = Apparent total body clearance in fasted healthy human at 400 mg administered as single dose suspension coadministered with acidic carbonated beverage; assay type: ADME, organism-based; conditions: in vivo; outline: as §4
[11] = Cmax in plasma in hematopoietic stem cell transplant recipient human with GVHD; assay type: ADME, organism-based
[12] = Half life in healthy human at 400 mg administered as single dose suspension coadministered with nutritional supplement and 10 mg metoclopramide; assay type: ADME, organism-based; conditions: in vivo
Outline: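 Single oral suspension dose with nutritional supplement, alone or with metoclopramide 10 mg orally three times daily on the day before and the day of dosing; three-way crossover, 7–10-day washout. EDTA plasma predose to 168 h, LC-MS/MS (LLOQ 5.00 ng/ml). t1/2 = ln(2)/K from terminal slope; Tmax median.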

[13] = Cmax in plasma in hematopoietic stem cell transplant recipient human with GVHD and diarrhea; assay type: ADME, organism-based
Homo sapiens [14] = test: Apparent total body clearance in healthy human at 200 mg QID, po administered as suspension for 7 days coadministered with nutritional supplement; assay type: ADME, organism-based; conditions: in vivo, 168 h; outline: as §2
[15] = Half life in fasted healthy human at 400 mg administered as single dose suspension after consumption of high fat meal; assay type: ADME, organism-based; conditions: in vivo
Outline: (§5)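 Single oral suspension dose in healthy volunteers while fasting, 5 min before, midway through (about 10 min into a 20-min meal), or 20 min after a high-fat meal (approx 50 g fat); four-way crossover, 7–10-day washout. Plasma 0–168 h by LC-MS/MS (LLOQ 5.00 ng/ml). t1/2 = ln(2)/K; Tmax median.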

Homo sapiens [16] = test: Toxicity in healthy human assessed as asthenia at 200 mg QID, po administered as suspension for 7 days coadministered with nutritional supplement; assay type: organism-based; conditions: in vivo, 168 h; outline: as §3
Homo sapiens [17] = test: Toxicity in healthy human assessed as nausea at 400 mg administered as single dose suspension coadministered with nutritional supplement and 10 mg metoclopramide; assay type: organism-based; conditions: in vivo; outline: as §1
Homo sapiens [18] = test: Toxicity in healthy human assessed as dizziness at 400 mg BID, po administered as suspension for 7 days; assay type: organism-based; conditions: in vivo, 168 h
Outline: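 Healthy volunteers (n = 12) took oral posaconazole suspension (40 mg/ml) for 7 days in a four-way randomized crossover with a 14- to 21-day washout. Subjects stayed fasted throughout, with nonfat snacks up to 800 cal/day allowed. Where given, Boost was taken with each dose. Safety covered adverse events, vital signs, clinical labs and 12-lead ECG, with AEs tabulated by body system and severity per treatment.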

[19] = Tmax in fasted healthy human at 400 mg administered as single dose suspension 5 mins before consumption of high fat meal; assay type: ADME, organism-based; conditions: in vivo; outline: as §5
[20] = Apparent volume of distribution in fasted healthy human at 400 mg administered as single dose suspension coadministered with acidic carbonated beverage; assay type: ADME, organism-based; conditions: in vivo, read-out: Vc/F; outline: as §4
[21] = Cmax in fasted healthy human plasma at 400 mg administered as single dose suspension; assay type: ADME, organism-based; design: dose 400 mg
Homo sapiens [22] = test: Apparent total body clearance in fasted healthy human at 400 mg BID, po administered as suspension for 7 days; assay type: ADME, organism-based; conditions: in vivo, 168 h; outline: as §2
Homo sapiens [23] = test: Toxicity in healthy human assessed as adverse events at 400 mg administered as single dose suspension after consumption of high fat meal; assay type: organism-based; conditions: in vivo; outline: as §3
[24] = Tmax in fasted healthy human at 400 mg administered as single dose suspension after consumption of high fat meal; assay type: ADME, organism-based; conditions: in vivo; outline: as §5
[25] = Cmax in healthy human plasma at 400 mg administered as single dose suspension coadministered with nutritional supplement and 10 mg metoclopramide; assay type: ADME, organism-based; design: dose 400 mg
Outline: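 A three-way crossover in 13 healthy subjects gave one 400 mg oral suspension dose with a nutritional supplement, either alone, with metoclopramide 10 mg orally three times daily on the day before and the day of dosing, or with a single 4 mg dose of loperamide. Plasma was taken 0–168 h for LC-MS/MS. Analysis was noncompartmental.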

Homo sapiens [26] = test: Toxicity in healthy human assessed as dizziness at 400 mg administered as single dose suspension coadministered with nutritional supplement and 10 mg metoclopramide; assay type: organism-based; conditions: in vivo; outline: as §1

CC[C@@H]([C@H](C)O)n1ncn(-c2ccc(N3CCN(c4ccc(OC[C@@H]5CO[C@@](Cn6cncn6)(c6ccc(F)cc6F)C5)cc4)CC3)cc2)c1=O [POSACONAZOLE]
Tmax [1]: 6 h
Activity (Homo sapiens [2]): 23%
AUC (Homo sapiens [3]): 132 µg·h/mL
Vd/F [4]: 3580 L
Activity (Homo sapiens [5]): 75%
Tmax [6]: 6 h
Cmax [7]: 544 ng/mL
Cmax [8]: 93.3 ng/mL
Activity (Homo sapiens [9]): 15%
CL/F [10]: 870 mL/min
Cmax [11]: 1460 ng/mL
half-life [12]: 27.7 h
Cmax [13]: 623 ng/mL
CL/F (Homo sapiens [14]): 20.4 L/h
half-life [15]: 22.6 h
Activity (Homo sapiens [16]): 25%
Activity (Homo sapiens [17]): 23%
Activity (Homo sapiens [18]): 33%
Tmax [19]: 7 h
Vd/F [20]: 1840 L
Cmax [21]: 181 ng/mL
CL/F (Homo sapiens [22]): 54.6 L/h
Activity (Homo sapiens [23]): 25%
Tmax [24]: 6 h
Cmax [25]: 232 ng/mL
Activity (Homo sapiens [26]): 15%
